Bioassay records: PubChem BioAssay, several laboratories
MC4R barr agon: activates human MC4R beta-arrestin recruitment. 0.98% of 360,000 active. activation, % at 8.9 µM. U2OS MC4R beta-arrestin complementation, luminescence; percent of melanotan II response, DMSO zero. AID 540308. P32245;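 active means activation above a per-plate cutoff, the mean activation of sample wells on that plate plus 3 SD, cut at about 8% in these data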
NTR1 agonist: agonists of human neurotensin receptor NTR1; NTR1-U2OS beta-arrestin-GFP spot imaging, agonist mode; activation, % at 20 µM; 0.17% of 330,000 active; AID 493036;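 active means activation at or above 40% of the spot to cytoplasm intensity ratio, with at least 20 cells analyzed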;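 further: 0% = DMSO without peptide and 100% = 100 nM NTR1 peptide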
Target sequence (P30989 whole entry, looked up): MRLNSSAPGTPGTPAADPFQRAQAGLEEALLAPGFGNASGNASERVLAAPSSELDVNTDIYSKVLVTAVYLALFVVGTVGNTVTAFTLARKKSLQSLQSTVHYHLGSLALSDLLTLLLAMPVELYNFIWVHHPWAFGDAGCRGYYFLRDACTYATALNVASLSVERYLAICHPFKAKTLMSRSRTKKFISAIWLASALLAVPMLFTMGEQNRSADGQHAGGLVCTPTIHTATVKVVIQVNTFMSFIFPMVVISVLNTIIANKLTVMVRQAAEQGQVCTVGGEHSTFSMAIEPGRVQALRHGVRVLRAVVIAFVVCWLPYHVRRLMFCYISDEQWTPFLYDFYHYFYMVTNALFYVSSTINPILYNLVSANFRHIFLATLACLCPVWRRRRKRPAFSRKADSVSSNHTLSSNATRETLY
MC4R antagonist: antagonists of human melanocortin 4 receptor (MC4R) | P32245 | MC4R-expressing cells, MTII-stimulated cAMP, LANCE TR-FRET | inhibition, % at 6.5 µM | 0.48% of 360,000 active | AID 540295;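 active means inhibition above its plate's cutoff, the mean of tested wells on that plate plus 3 SD, cut at about 29% in these data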;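 further: 0% = Melanotan II alone and 100% = Melanotan II plus saturating MCL0020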
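System: U2OS-MC4R stable cell line; Technique: Eu-cAMP/anti-cAMP TR-FRET, emission 671 nm; Repeats: single well per compound; Also added: Melanotan II; Dosing: one concentration, 6.5 µM nominal; Schedule: 30-min compound, 1-h challenge, 1-h detection, room temperature.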
PG9 Ab binder: small molecules binding HIV-1 gp120 antibody PG9. TR-FRET gp120-PG9 antibody binding. inhibition, % at 6.7 µM. 0.43% of 360,000 active. AID 624416; in the data active means inhibition above about 8.5%
Rev-erbA mod: modulates human Rev-erb alpha binding to DNA; P20393; Rev-erbα–FITC-DNA binding, fluorescence polarization, 90 min; activity, % at 10 µM; 0.79% of 370,000 active;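 active means activity above about 14%, limit read from the data; passing the limit was not always enough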;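 further: 0% = DMSO wells with 35 nM protein and 100% = DMSO wells with 750 nM protein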
MC4R barr conf: human MC4R beta-arrestin agonism confirmation; U2OS MC4R beta-arrestin recruitment, luminescence; scaled DMSO 0%, Melanotan II 100%; 31% of 2,400 active; activation, % at 8.9 µM; AID 602192; shares compounds with MC4R barr agon;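 active means mean activation across replicates above the hit cutoff set in the earlier primary screen, cut at about 8% in these data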
MOR DOR agonist: OPRM1-OPRD1 heterodimer agonism counter-screen; 5.8% of 2,400 active; AID 602194; shares compounds with MC4R barr agon; U2OS PathHunter beta-arrestin, beta-gal luminescence; percent of deltorphin B response, DMSO zero; activation, % at 9.2 µM;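 active means mean activation across replicates exceeds the hit threshold derived in the earlier primary screen, cut at about 18% in these data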;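 further: 100% = deltorphin B at 0.9 µM final and 0% = DMSO alone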
* = called active by the depositor. An excerpt weighted towards active compounds, which were near 2.5% of everything screened.

What do the screens show for `CC[C@@]1(O)C(=O)OCc2c1cc1n(c2=O)Cc2cc3c(N)cccc3nc2-1`?
MC4R barr agon: -2; NTR1 agonist: 1; MC4R antagonist: -21; PG9 Ab binder: -13; Rev-erbA mod: -18

What do the screens show for `COC(=O)C1=C(C)N(Cc2ccccc2C(F)(F)F)C(=NCc2ccccc2C(F)(F)F)NC1c1ccc(Cl)cc1` (stereo not drawn)?
PG9 Ab binder: 1; Rev-erbA mod: -1

How did Cc1ccc(-c2cc(C(=O)N/N=C/c3ccccc3)n[nH]2)o1 do in these assays?
MC4R barr agon: 0; NTR1 agonist: -1; MC4R antagonist: 0; PG9 Ab binder: -2; Rev-erbA mod: 0

Results for NC(=O)c1oc2ccccc2c1NC(=O)c1ccco1 ?
MC4R barr agon: 2; NTR1 agonist: -2; MC4R antagonist: 26; PG9 Ab binder: -2; Rev-erbA mod: 7

Results for CCCn1c(=S)[nH]c2cc(C(=O)N3CCc4ccccc4C3)ccc2c1=O ?
MC4R barr agon: 12*; NTR1 agonist: 1; MC4R antagonist: 9; PG9 Ab binder: -1; Rev-erbA mod: 1; MC4R barr conf: -3; MOR DOR agonist: 3

How did CC(/C=N/NC(=O)c1ccc(Br)cc1)=C\c1ccccc1 do in these assays?
MC4R barr agon: 28*; NTR1 agonist: 1; MC4R antagonist: 1; PG9 Ab binder: -2; Rev-erbA mod: -12; MC4R barr conf: 1; MOR DOR agonist: 8

How did CCOC(=O)c1c(C)[nH]c(C(=O)OCc2ccc([N+](=O)[O-])cc2)c1C do in these assays?
MC4R barr agon: 17*; NTR1 agonist: 4; MC4R antagonist: 1; PG9 Ab binder: 1; Rev-erbA mod: 6; MC4R barr conf: 4; MOR DOR agonist: 4

How did Cc1cc(C)c2nc(Nc3nc(-c4ccccc4)cc(=O)[nH]3)nc(C)c2c1 do in these assays?
MC4R barr agon: 27*; NTR1 agonist: 8; MC4R antagonist: -7; PG9 Ab binder: 2; Rev-erbA mod: 2; MC4R barr conf: 17*; MOR DOR agonist: 3

How did Cc1ccc(/C=C/C(=O)N2CCN(S(=O)(=O)c3c(C)c(C)cc(C)c3C)CC2)o1 do in these assays?
MC4R barr agon: -2; NTR1 agonist: -2; MC4R antagonist: 22; PG9 Ab binder: -1; Rev-erbA mod: -2

How did CN[C@H]1C[C@H]2c3[nH]c4cccc(-c5ccc6c(c5)OCO6)c4c3CCN2C[C@H]1[C@H](C)O do in these assays?
Rev-erbA mod: 6

How did O=C1N/C(=N\N=C\c2cccs2)SC1Cc1cccc(Cl)c1 (stereo not drawn) do in these assays?
MC4R barr agon: 12*; NTR1 agonist: 5; MC4R antagonist: -2; PG9 Ab binder: -1; Rev-erbA mod: 3; MC4R barr conf: 1; MOR DOR agonist: 9

What do the screens show for `CCOC(=O)[C@@]12CCCC=C1N(CCc1ccc(Cl)cc1)C(=O)[C@H]2CC(=O)NCc1ccccc1`?
Rev-erbA mod: 2

What do the screens show for `O=C(Cc1c(O)c2ccccc2oc1=O)c1ccc(F)cc1`?
MC4R barr agon: 11*; NTR1 agonist: -1; MC4R antagonist: 6; PG9 Ab binder: 0; Rev-erbA mod: -6; MC4R barr conf: 1; MOR DOR agonist: 3

Results for CCOc1cc(NC(=O)c2ccco2)c(OCC)cc1NC(=O)c1cc(OC)c(OC)c(OC)c1 ?
MC4R barr agon: 13*; NTR1 agonist: 5; MC4R antagonist: 0; PG9 Ab binder: 2; Rev-erbA mod: 5; MC4R barr conf: 4; MOR DOR agonist: 53*

Results for O=c1[nH]c(SCc2ccc(F)cc2Cl)nc2ccccc12 ?
MC4R barr agon: 10*; NTR1 agonist: 2; MC4R antagonist: -7; PG9 Ab binder: 2; Rev-erbA mod: 3; MC4R barr conf: 2; MOR DOR agonist: 6

How did O=C(CN1CCCCCCC1)Nc1cc(Cl)cc(Cl)c1 do in these assays?
MC4R barr agon: 14*; NTR1 agonist: 8; MC4R antagonist: 27; PG9 Ab binder: 0; Rev-erbA mod: -1; MC4R barr conf: -2; MOR DOR agonist: 3

How did Cc1cc(Nc2cc(Cl)cc(Cl)c2)cc(=O)n1-c1cc(Cl)cc(Cl)c1 do in these assays?
PG9 Ab binder: 0; Rev-erbA mod: -11

Results for O=c1c2cc3cccnc3nc2ncn1Cc1cccs1 ?
Rev-erbA mod: 1

How did O=C(COc1ccc2ccccc2c1)Nc1ccc2c3c(cccc13)CC2 do in these assays?
MC4R barr agon: 34*; NTR1 agonist: 6; MC4R antagonist: -6; PG9 Ab binder: 1; Rev-erbA mod: 1; MC4R barr conf: 7; MOR DOR agonist: 4

What do the screens show for `C=CCOC(=O)C1=C(C)NC(SCC(=O)Nc2nccs2)=C(C#N)C1c1ccc(Cl)cc1` (stereo not drawn)?
MC4R barr agon: 11*; NTR1 agonist: 7; MC4R antagonist: 2; PG9 Ab binder: 0; Rev-erbA mod: 20; MC4R barr conf: 2; MOR DOR agonist: 3

Results for O=C(N/C=N/OCc1ccc(Cl)cc1Cl)NOCc1c(Cl)cccc1Cl ?
MC4R barr agon: 12*; NTR1 agonist: 15; MC4R antagonist: -11; PG9 Ab binder: 1; Rev-erbA mod: 4; MC4R barr conf: 8; MOR DOR agonist: 3

What do the screens show for `O=C(Nc1ccc(F)cc1F)c1c(C(F)(F)F)ccnc1Oc1ccccc1`?
MC4R barr agon: 2; NTR1 agonist: 1; MC4R antagonist: 1; PG9 Ab binder: -2; Rev-erbA mod: -4

Results for O=C(Nc1ccccc1F)c1oc2ccccc2c1NC(=O)C1CC1 ?
MC4R barr agon: 9.6*; NTR1 agonist: 0; MC4R antagonist: 2; PG9 Ab binder: -1; Rev-erbA mod: 8; MC4R barr conf: 4; MOR DOR agonist: 5

What do the screens show for `NC(Cc1ccc(C(F)(F)F)cc1)c1csc(Nc2ccc(C(=O)NCc3ccco3)cn2)n1` (stereo not drawn)?
MC4R barr agon: 16*; MC4R antagonist: 11; PG9 Ab binder: 1; Rev-erbA mod: -1; MC4R barr conf: 32*; MOR DOR agonist: 13

How did COc1cc(CN2CCN(c3cccc(C)c3C)CC2)cc(Br)c1O do in these assays?
MC4R barr agon: 12*; NTR1 agonist: 17; MC4R antagonist: -17; PG9 Ab binder: -2; Rev-erbA mod: 1; MC4R barr conf: 0; MOR DOR agonist: 7

How did Brc1ccc2nc(-c3ccc(CN4CCC5(CC4)CNc4ccccc45)cc3)c(-c3ccccc3)nc2c1 do in these assays?
PG9 Ab binder: 3; Rev-erbA mod: 9

What do the screens show for `Cc1ccc(OCc2nnc(SCC(=O)Nc3sc(C)c(C)c3C#N)n2C)cc1`?
MC4R barr agon: 18*; NTR1 agonist: -2; MC4R antagonist: -1; PG9 Ab binder: 0; Rev-erbA mod: 10; MC4R barr conf: 2; MOR DOR agonist: 5

What do the screens show for `CCOC(=O)/C=C1/SCC(=O)N1Cc1ccc(Br)cc1`?
MC4R barr agon: -1; MC4R antagonist: -3; PG9 Ab binder: 1; Rev-erbA mod: 14
